# Experiments:
# MCF7 [1] = assay: Cytotoxicity against human MCF7 cells assessed as reduction in cell growth incubated for 72 hrs by MTT assay; format: functional, cell-based; conditions: MCF7, 72 h
# Method in brief: (§1)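 Cells grown in DMEM with 10% FBS and penicillin-streptomycin at 37 °C, 5% CO2, seeded at 3000 cells/well and attached overnight. Screening series given at 1, 3, 10, 100 μM; follow-up agent at 100 nM–3 μM; both 72 h, with 0.1% DMSO vehicle. MTT (5 mg/mL stock) added for 3 h at 37 °C, formazan dissolved in DMSO, absorbance read at 570 nm. Viability expressed as % of DMSO-treated wells from replicates.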
# A-431 [2] = assay: Cytotoxicity against human A431 cells assessed as reduction in cell growth incubated for 72 hrs by MTT assay; format: functional, cell-based; conditions: A-431, 72 h; method in brief: as §1
# A-375 [3] = assay: Cytotoxicity against human A375 cells assessed as reduction in cell growth incubated for 72 hrs by MTT assay; format: functional, cell-based; conditions: A-375, 72 h; method in brief: as §1
# HeLa [4] = assay: Cytotoxicity against human HeLa cells assessed as reduction in cell growth incubated for 72 hrs by MTT assay; format: functional, cell-based; method in brief: as §1
# A-375 [5] = assay: Cytotoxicity against human A375 cells assessed as reduction in cell growth at 1 uM incubated for 72 hrs by MTT assay relative to control; format: functional; conditions: A-375, 72 h, read-out: GI; method in brief: as §1
# A-375 [6] = assay: Cytotoxicity against human A375 cells assessed as reduction in cell growth at 3 uM incubated for 72 hrs by MTT assay relative to control; format: functional; conditions: A-375, 72 h, read-out: GI; method in brief: as §1
# A-375 [7] = assay: Cytotoxicity against human A375 cells assessed as reduction in cell growth at 10 uM incubated for 72 hrs by MTT assay relative to control; format: functional; conditions: A-375, 72 h, read-out: GI; method in brief: as §1
# A-375 [8] = assay: Cytotoxicity against human A375 cells assessed as reduction in cell growth at 30 uM incubated for 72 hrs by MTT assay relative to control; format: functional; conditions: A-375, 72 h, read-out: GI
# A-375 [9] = assay: Cytotoxicity against human A375 cells assessed as reduction in cell growth at 100 uM incubated for 72 hrs by MTT assay relative to control; format: functional; conditions: A-375, 72 h, read-out: GI; method in brief: as §1
# A-431 [10] = assay: Cytotoxicity against human A431 cells assessed as reduction in cell growth at 1 uM incubated for 72 hrs by MTT assay relative to control; format: functional; conditions: A-431, 72 h, read-out: GI; method in brief: as §1
# A-431 [11] = assay: Cytotoxicity against human A431 cells assessed as reduction in cell growth at 3 uM incubated for 72 hrs by MTT assay relative to control; format: functional; conditions: A-431, 72 h, read-out: GI; method in brief: as §1
# A-431 [12] = assay: Cytotoxicity against human A431 cells assessed as reduction in cell growth at 10 uM incubated for 72 hrs by MTT assay relative to control; format: functional; conditions: A-431, 72 h, read-out: GI; method in brief: as §1
# A-431 [13] = assay: Cytotoxicity against human A431 cells assessed as reduction in cell growth at 30 uM incubated for 72 hrs by MTT assay relative to control; format: functional; conditions: A-431, 72 h, read-out: GI
# A-431 [14] = assay: Cytotoxicity against human A431 cells assessed as reduction in cell growth at 100 uM incubated for 72 hrs by MTT assay relative to control; format: functional; conditions: A-431, 72 h, read-out: GI; method in brief: as §1
# HeLa [15] = assay: Cytotoxicity against human HeLa cells assessed as reduction in cell growth at 1 uM incubated for 72 hrs by MTT assay relative to control; format: functional; conditions: read-out: GI; method in brief: as §1
# HeLa [16] = assay: Cytotoxicity against human HeLa cells assessed as reduction in cell growth at 3 uM incubated for 72 hrs by MTT assay relative to control; format: functional; conditions: read-out: GI; method in brief: as §1
# HeLa [17] = assay: Cytotoxicity against human HeLa cells assessed as reduction in cell growth at 10 uM incubated for 72 hrs by MTT assay relative to control; format: functional; conditions: read-out: GI; method in brief: as §1
# HeLa [18] = assay: Cytotoxicity against human HeLa cells assessed as reduction in cell growth at 30 uM incubated for 72 hrs by MTT assay relative to control; format: functional; conditions: read-out: GI
# HeLa [19] = assay: Cytotoxicity against human HeLa cells assessed as reduction in cell growth at 100 uM incubated for 72 hrs by MTT assay relative to control; format: functional; conditions: read-out: GI; method in brief: as §1
# MCF7 [20] = assay: Cytotoxicity against human MCF7 cells assessed as reduction in cell growth at 1 uM incubated for 72 hrs by MTT assay relative to control; format: functional; conditions: MCF7, 72 h, read-out: GI; method in brief: as §1
# MCF7 [21] = assay: Cytotoxicity against human MCF7 cells assessed as reduction in cell growth at 3 uM incubated for 72 hrs by MTT assay relative to control; format: functional; conditions: MCF7, 72 h, read-out: GI; method in brief: as §1
# MCF7 [22] = assay: Cytotoxicity against human MCF7 cells assessed as reduction in cell growth at 10 uM incubated for 72 hrs by MTT assay relative to control; format: functional; conditions: MCF7, 72 h, read-out: GI; method in brief: as §1
# MCF7 [23] = assay: Cytotoxicity against human MCF7 cells assessed as reduction in cell growth at 30 uM incubated for 72 hrs by MTT assay relative to control; format: functional; conditions: MCF7, 72 h, read-out: GI
# MCF7 [24] = assay: Cytotoxicity against human MCF7 cells assessed as reduction in cell growth at 100 uM incubated for 72 hrs by MTT assay relative to control; format: functional; conditions: MCF7, 72 h, read-out: GI; method in brief: as §1
compound,measurement,setting,value
Cc1ccnc(/C(N)=N/NC(=S)N2CCCC2)c1,IC50,MCF7 [1],1200 nM
same,IC50,A-431 [2],900 nM
same,IC50,A-375 [3],720 nM
same,IC50,HeLa [4],1900 nM
same,inhibition of growth at 1 µM,A-375 [5],69%
same,inhibition of growth at 3 µM,A-375 [6],80%
same,inhibition of growth at 10 µM,A-375 [7],86%
same,inhibition of growth at 30 µM,A-375 [8],87.9%
same,inhibition of growth at 100 µM,A-375 [9],88.8%
same,inhibition of growth at 1 µM,A-431 [10],58.5%
same,inhibition of growth at 3 µM,A-431 [11],63%
same,inhibition of growth at 10 µM,A-431 [12],71.2%
same,inhibition of growth at 30 µM,A-431 [13],84.2%
same,inhibition of growth at 100 µM,A-431 [14],86.9%
same,inhibition of growth at 1 µM,HeLa [15],25.9%
same,inhibition of growth at 3 µM,HeLa [16],52.1%
same,inhibition of growth at 10 µM,HeLa [17],67%
same,inhibition of growth at 30 µM,HeLa [18],86.4%
same,inhibition of growth at 100 µM,HeLa [19],88.1%
same,inhibition of growth at 1 µM,MCF7 [20],49%
same,inhibition of growth at 3 µM,MCF7 [21],57.7%
same,inhibition of growth at 10 µM,MCF7 [22],63.6%
same,inhibition of growth at 30 µM,MCF7 [23],82.2%
same,inhibition of growth at 100 µM,MCF7 [24],87.7%
Cc1cccc(/C(N)=N/NC(=S)N2CCOCC2)n1,IC50,MCF7 [1],21500 nM
same,IC50,A-431 [2],4300 nM
same,IC50,A-375 [3],14000 nM
same,IC50,HeLa [4],2200 nM
same,inhibition of growth at 1 µM,A-375 [5],30.2%
same,inhibition of growth at 3 µM,A-375 [6],34.7%
same,inhibition of growth at 10 µM,A-375 [7],43.6%
same,inhibition of growth at 30 µM,A-375 [8],74.3%
same,inhibition of growth at 100 µM,A-375 [9],83.8%
same,inhibition of growth at 1 µM,A-431 [10],47.2%
same,inhibition of growth at 3 µM,A-431 [11],45.8%
same,inhibition of growth at 10 µM,A-431 [12],68.1%
same,inhibition of growth at 30 µM,A-431 [13],80%
same,inhibition of growth at 100 µM,A-431 [14],84.8%
same,inhibition of growth at 1 µM,HeLa [15],25.7%
same,inhibition of growth at 3 µM,HeLa [16],65.7%
same,inhibition of growth at 10 µM,HeLa [17],85.4%
same,inhibition of growth at 30 µM,HeLa [18],86.9%
same,inhibition of growth at 100 µM,HeLa [19],82.4%
same,inhibition of growth at 1 µM,MCF7 [20],11.7%
same,inhibition of growth at 3 µM,MCF7 [21],21.6%
same,inhibition of growth at 10 µM,MCF7 [22],39.1%
same,inhibition of growth at 30 µM,MCF7 [23],57.8%
same,inhibition of growth at 100 µM,MCF7 [24],74.7%
Cc1cccc(/C(N)=N/NC(=S)N2CCN(c3ccccn3)CC2)n1,IC50,MCF7 [1],> 100000 nM
same,IC50,A-431 [2],19600 nM
same,IC50,A-375 [3],850 nM
same,IC50,HeLa [4],900 nM
same,inhibition of growth at 1 µM,A-375 [5],58.4%
same,inhibition of growth at 3 µM,A-375 [6],61.8%
same,inhibition of growth at 10 µM,A-375 [7],63.3%
same,inhibition of growth at 30 µM,A-375 [8],74.8%
same,inhibition of growth at 100 µM,A-375 [9],83.8%
same,inhibition of growth at 1 µM,A-431 [10],9.2%
same,inhibition of growth at 3 µM,A-431 [11],34.3%
same,inhibition of growth at 10 µM,A-431 [12],43%
same,inhibition of growth at 30 µM,A-431 [13],57.4%
same,inhibition of growth at 100 µM,A-431 [14],78.9%
same,inhibition of growth at 1 µM,HeLa [15],51.8%
same,inhibition of growth at 3 µM,HeLa [16],72.7%
same,inhibition of growth at 10 µM,HeLa [17],72.8%
same,inhibition of growth at 30 µM,HeLa [18],86.3%
same,inhibition of growth at 100 µM,HeLa [19],86.3%
same,inhibition of growth at 1 µM,MCF7 [20],8.5%
same,inhibition of growth at 3 µM,MCF7 [21],27.1%
same,inhibition of growth at 10 µM,MCF7 [22],20.8%
same,inhibition of growth at 30 µM,MCF7 [23],36%
same,inhibition of growth at 100 µM,MCF7 [24],49.8%

# — ChEMBL document CHEMBL4387724, “2-Pyridineformamide N(4)-ring incorporated thiosemicarbazones inhibit MCF-7 cells by inhibiting JNK pathway” (Bioorg Med Chem Lett, 2019)
